Experimental data published in paper PMC3947005 (Cancer research, 2013).

How the values were obtained:
[1] = system: MPNSTs from the cis-Nf1+/-;p53+/- mouse model; conditions: ref [7], [44]; cited from earlier work
pAKT in sMPNST cells = assay: Phospho-AKT Western blot; assay type: cell-based, mouse; conditions: 20 µM for 30 or 60 minutes
Summary of the method: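 Mouse sMPNST cells exposed to a PI3K-inhibitor test compound at 20 µM for 30 or 60 min. Cells collected, trypsinized and lysed in RIPA buffer. Lysates resolved on 5–20% SDS-PAGE gels and immunoblotted for phospho-AKT and total AKT, with αTubulin or GAPDH as loading reference.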

pERK in sMPNST cells = assay: Phospho-ERK Western blot; assay type: cell-based, mouse; conditions: 10 µM for 30 minutes
Summary of the method: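 Mouse sMPNST cells treated with test compound at 10 µM for 30 min, then trypsinized and lysed in RIPA buffer. Lysates run on 5–20% SDS-PAGE gels and immunoblotted for phospho-ERK and total ERK, with αTubulin or GAPDH as loading reference.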

sMPNST cells = assay: CellTiter-Glo ATP luminescence assay, dose response; assay type: cell-based, mouse; conditions: rapamycin alone
pS6 in sMPNST cells = assay: pS6 Western blot; assay type: cell-based, mouse; conditions: 0.05 µM (50 nM) for 30 or 60 min
Summary of the method: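 Mouse sMPNST cells exposed to test compound at 0.05 µM (50 nM) for 30 or 60 min. Cells collected, trypsinized and lysed in RIPA buffer. Lysates resolved on 5–20% SDS-PAGE gels and probed for phospho-S6.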

## c1cc(CN2CCCNCCNCCCNCC2)ccc1CN1CCCNCCNCCCNCC1 [AMD3100]
[1]
  inhibition of MPNSTs: inhibit MPNSTs

## O=c1cc(N2CCOCC2)oc2c(-c3ccccc3)cccc12 [LY294002]
pAKT in sMPNST cells
  pAKT inhibition: effective pAKT inhibition

## N#CC(=C(/N)Sc1ccccc1N)/C(C#N)=C(/N)Sc1ccccc1N [U0126]
pERK in sMPNST cells
  Phospho-ERK inhibition: verified by Western blotting

## CO[C@H]1C[C@@H]2CC[C@@H](C)[C@@](O)(O2)C(=O)C(=O)N2CCCC[C@H]2C(=O)O[C@H]([C@H](C)C[C@@H]2CC[C@@H](O)[C@H](OC)C2)CC(=O)[C@H](C)/C=C(\C)[C@@H](O)[C@@H](OC)C(=O)[C@H](C)C[C@H](C)/C=C/C=C/C=C/1C [rapamycin]
sMPNST cells
  sMPNST cellular growth response: relatively resistant
[1]
  inhibition of MPNSTs: inhibit MPNSTs
pS6 in sMPNST cells
  pS6 levels: decreased pS6 levels
